Calls of active or inactive are those of the source. The calls are words filed in the database; no cut-off is given here.
Columns and labels:
Cytochrome P450 2D6 = Cytochrome P450 2D6 (Homo sapiens, UniProt P10635); assay: Inhibition of CYP2D6 in human liver microsomes using 3-[2-(N,N-diethyl-N-methylamino)ethyl]-7- methoxy-4-methylcoumarin as substrate after 45 mins by LC/MS/MS analysis; type: ADME, Microsome
[1] = Mean resident time in jugular and femoral vein precannulated Sprague-Dawley rat at 1 mg/kg, iv by LC/MS/MS analysis; type: ADME, organism-based; set-up: dose 1 mg/kg, route intravenous; conditions: in vivo
Cytochrome P450 2C19 = Cytochrome P450 2C19 (Homo sapiens, UniProt P33261); assay: Inhibition of CYP2C19 in human liver microsomes using 7-ethoxy-3-cyanocoumarin as substrate after 45 mins by LC/MS/MS analysis; type: ADME, Microsome
Cytochrome P450 2C19, sequence (P33261 whole entry): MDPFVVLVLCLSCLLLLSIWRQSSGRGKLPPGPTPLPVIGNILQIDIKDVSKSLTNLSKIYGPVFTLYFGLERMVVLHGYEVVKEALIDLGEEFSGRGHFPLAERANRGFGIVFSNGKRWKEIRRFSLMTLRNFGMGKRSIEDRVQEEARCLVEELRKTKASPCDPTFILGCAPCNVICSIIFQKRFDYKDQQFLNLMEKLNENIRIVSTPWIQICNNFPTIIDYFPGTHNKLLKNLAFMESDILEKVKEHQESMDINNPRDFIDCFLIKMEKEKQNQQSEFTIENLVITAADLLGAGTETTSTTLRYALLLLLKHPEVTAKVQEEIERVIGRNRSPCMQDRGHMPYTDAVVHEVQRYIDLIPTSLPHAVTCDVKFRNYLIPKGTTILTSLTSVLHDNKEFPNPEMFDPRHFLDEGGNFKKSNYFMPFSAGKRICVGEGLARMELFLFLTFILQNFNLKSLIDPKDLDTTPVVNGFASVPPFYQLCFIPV

[2] = Metabolic stability in rat liver microsomes at 1 uM up to 60 mins by LC/MS/MS analysis relative to hepatic blood flow; type: ADME, Microsome; conditions: read-out: Stability
Cytochrome P450 3A4 [3] = biological target: T1, Cytochrome P450 3A4 (Homo sapiens, UniProt P08684); assay: Inhibition of CYP3A4 in human liver microsomes using 7-benzyloxy-4-(trifluoromethyl)-coumarin as substrate after 30 mins by LC/MS/MS analysis; type: ADME, Microsome
T1 sequence (P08684 whole entry): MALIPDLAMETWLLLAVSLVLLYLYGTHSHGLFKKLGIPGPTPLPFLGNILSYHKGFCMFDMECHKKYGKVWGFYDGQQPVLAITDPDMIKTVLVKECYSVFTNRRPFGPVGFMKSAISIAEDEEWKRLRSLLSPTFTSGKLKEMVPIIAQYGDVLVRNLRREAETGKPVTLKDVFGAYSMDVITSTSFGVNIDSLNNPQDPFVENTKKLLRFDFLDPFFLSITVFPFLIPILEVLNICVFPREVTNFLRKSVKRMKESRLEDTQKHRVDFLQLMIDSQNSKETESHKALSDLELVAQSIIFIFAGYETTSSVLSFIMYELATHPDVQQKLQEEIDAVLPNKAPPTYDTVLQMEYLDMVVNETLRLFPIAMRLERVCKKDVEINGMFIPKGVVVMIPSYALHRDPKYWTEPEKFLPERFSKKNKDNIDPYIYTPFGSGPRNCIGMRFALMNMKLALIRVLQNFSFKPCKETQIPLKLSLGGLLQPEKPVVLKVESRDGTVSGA

[4] = Permeability of the compound by PAMPA; type: ADME; conditions: read-out: permeability
Outline: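 Donor buffers were set to pH 5.0, 6.2 and 7.4 with NaOH, and ASB7.4 buffer was used as acceptor. Filters (0.45 pore, 125 μm thick) were lipid-coated. A 10 mM DMSO stock was diluted to 41.7 μM in donor buffer. The sandwich was incubated 4 h without stirring. Reference, donor and acceptor concentrations were read in duplicate by UV plate reader, and ratings were assigned from permeation velocity.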

Cytochrome P450 2C9 = Cytochrome P450 2C9 (Homo sapiens, UniProt P11712); assay: Inhibition of CYP2C9 in human liver microsomes using 7-methoxy-4-(trifluoromethyl)-coumarin as substrate after 45 mins by LC/MS/MS analysis; type: ADME, Microsome
Cytochrome P450 2C9, sequence (P11712 whole entry): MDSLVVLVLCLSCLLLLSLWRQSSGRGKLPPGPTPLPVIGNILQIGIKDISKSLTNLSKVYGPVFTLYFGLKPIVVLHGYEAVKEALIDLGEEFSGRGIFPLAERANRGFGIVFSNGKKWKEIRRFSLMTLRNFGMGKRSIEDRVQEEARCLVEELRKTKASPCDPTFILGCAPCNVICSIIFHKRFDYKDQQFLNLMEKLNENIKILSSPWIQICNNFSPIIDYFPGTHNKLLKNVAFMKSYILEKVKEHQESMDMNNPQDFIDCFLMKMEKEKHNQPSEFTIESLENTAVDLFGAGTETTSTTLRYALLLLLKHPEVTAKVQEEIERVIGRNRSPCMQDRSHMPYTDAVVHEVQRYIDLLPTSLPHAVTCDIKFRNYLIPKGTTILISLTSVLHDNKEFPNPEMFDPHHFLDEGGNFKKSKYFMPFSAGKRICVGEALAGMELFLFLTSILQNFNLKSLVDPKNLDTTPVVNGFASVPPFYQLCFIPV

Rattus norvegicus = assay: Clearance in jugular and femoral vein precannulated Sprague-Dawley rat at 1 mg/kg, iv by LC/MS/MS analysis relative to hepatic blood flow; type: ADME, organism-based, Liver; set-up: dose 1 mg/kg, route intravenous; conditions: in vivo
[5] = biological target: Voltage-gated inwardly rectifying potassium channel KCNH2 (Homo sapiens, UniProt Q12809); assay: Inhibition of human ERG expressed in HEK 293 cells by PatchXpress assay; type: cell-based, HEK293
Voltage-gated inwardly rectifying potassium channel KCNH2, sequence (Q12809 whole entry): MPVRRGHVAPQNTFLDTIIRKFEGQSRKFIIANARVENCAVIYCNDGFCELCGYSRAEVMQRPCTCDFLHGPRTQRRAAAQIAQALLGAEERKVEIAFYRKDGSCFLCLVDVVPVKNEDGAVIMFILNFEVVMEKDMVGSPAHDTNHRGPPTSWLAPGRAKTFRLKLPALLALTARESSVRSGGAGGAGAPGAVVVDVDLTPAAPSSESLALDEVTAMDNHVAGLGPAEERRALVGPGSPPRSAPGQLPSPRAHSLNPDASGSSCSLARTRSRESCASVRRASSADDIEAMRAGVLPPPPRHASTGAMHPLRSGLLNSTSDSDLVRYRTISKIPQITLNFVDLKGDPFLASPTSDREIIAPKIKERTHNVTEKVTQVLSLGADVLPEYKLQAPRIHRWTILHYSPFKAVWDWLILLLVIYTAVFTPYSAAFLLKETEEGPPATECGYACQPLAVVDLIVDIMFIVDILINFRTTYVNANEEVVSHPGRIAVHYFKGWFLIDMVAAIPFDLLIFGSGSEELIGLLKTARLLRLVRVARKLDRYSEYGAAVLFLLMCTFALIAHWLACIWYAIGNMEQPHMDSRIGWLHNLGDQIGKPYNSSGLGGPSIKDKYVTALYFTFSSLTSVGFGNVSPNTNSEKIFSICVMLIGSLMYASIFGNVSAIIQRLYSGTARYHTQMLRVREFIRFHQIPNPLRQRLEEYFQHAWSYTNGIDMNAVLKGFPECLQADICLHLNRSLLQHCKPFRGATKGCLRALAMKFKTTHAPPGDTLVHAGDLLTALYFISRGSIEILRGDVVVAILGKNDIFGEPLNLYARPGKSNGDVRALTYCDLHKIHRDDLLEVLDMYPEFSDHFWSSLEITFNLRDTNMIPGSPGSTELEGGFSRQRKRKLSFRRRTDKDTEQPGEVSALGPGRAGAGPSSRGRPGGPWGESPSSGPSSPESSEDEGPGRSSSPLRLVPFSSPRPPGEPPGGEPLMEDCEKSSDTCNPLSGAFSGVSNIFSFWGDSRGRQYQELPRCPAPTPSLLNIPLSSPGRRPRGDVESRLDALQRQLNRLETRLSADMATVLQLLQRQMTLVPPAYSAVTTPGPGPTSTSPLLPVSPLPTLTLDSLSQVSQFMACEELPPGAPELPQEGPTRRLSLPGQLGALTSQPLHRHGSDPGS

[6] = Metabolic stability in human liver microsomes at 1 uM up to 60 mins by LC/MS/MS analysis relative to hepatic blood flow; type: ADME, Microsome; conditions: read-out: Stability
[7] = Volume of distribution at steady state in jugular and femoral vein precannulated Sprague-Dawley rat at 1 mg/kg, iv by LC/MS/MS analysis; type: ADME, organism-based; set-up: dose 1 mg/kg, route intravenous; conditions: in vivo, read-out: Vdss
Canis familiaris = assay: Clearance in overnight fasted Beagle dog at 1 mg/kg, iv relative to hepatic blood flow; type: ADME, organism-based, Canis lupus familiaris, Liver; set-up: dose 1 mg/kg, route intravenous; conditions: in vivo
[8] = Oral bioavailability in overnight fasted Beagle dog at 5 mg/kg; type: ADME, organism-based, Canis lupus familiaris; conditions: in vivo
[9] = biological target: T2, Sodium/hydrogen exchanger 1 (Homo sapiens, UniProt P19634); assay: Inhibition of NHE1 in human HT-29 cells assessed as intracellular pH change after 30 mins; type: cell-based
T2 sequence (P19634 whole entry): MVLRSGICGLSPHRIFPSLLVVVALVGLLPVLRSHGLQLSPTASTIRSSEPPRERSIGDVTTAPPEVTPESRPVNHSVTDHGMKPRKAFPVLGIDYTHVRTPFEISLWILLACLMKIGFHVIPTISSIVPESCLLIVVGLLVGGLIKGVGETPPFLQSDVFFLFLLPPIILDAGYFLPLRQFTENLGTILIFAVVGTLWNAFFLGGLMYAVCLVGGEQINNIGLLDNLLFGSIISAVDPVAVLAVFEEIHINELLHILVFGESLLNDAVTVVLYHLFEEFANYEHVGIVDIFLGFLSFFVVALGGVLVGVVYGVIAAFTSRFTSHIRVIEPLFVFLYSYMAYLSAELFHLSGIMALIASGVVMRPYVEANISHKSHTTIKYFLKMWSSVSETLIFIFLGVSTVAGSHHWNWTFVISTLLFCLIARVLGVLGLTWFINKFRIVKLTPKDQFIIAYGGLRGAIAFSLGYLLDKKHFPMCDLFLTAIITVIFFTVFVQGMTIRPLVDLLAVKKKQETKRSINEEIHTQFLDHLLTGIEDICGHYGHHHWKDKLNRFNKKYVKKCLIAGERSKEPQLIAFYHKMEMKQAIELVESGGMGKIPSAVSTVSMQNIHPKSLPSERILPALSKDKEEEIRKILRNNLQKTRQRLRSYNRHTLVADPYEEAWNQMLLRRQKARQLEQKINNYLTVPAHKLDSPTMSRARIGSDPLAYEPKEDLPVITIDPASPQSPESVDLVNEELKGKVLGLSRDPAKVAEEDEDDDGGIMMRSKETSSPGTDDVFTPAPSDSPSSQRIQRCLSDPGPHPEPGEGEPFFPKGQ

[10] = Oral bioavailability in jugular and femoral vein precannulated Sprague-Dawley rat plasma at 5 mg/kg by LC/MS/MS analysis; type: ADME, organism-based
[11] = Mean resident time in overnight fasted Beagle dog at 1 mg/kg, iv; type: ADME, organism-based, Canis lupus familiaris; set-up: dose 1 mg/kg, route intravenous; conditions: in vivo
[12] = biological target: T2, Sodium/hydrogen exchanger 1; assay: Inhibition of NHE1 in human HT-29 cells assessed as intracellular pH change after 30 mins in presence of plasma protein; type: cell-based
Salmonella typhimurium [13] = assay: Genotoxicity in Salmonella typhimurium TA1535 up to 5000 ug/plate by Ames test in the absence of S9 fraction; type: toxicity, organism-based; conditions: salmonella enterica subsp. enterica serovar typhimurium
Cytochrome P450 3A4 [14] = biological target: T1, Cytochrome P450 3A4; assay: Activation of CYP3A4 expressed in DPX cells co-transfected with human PXR at 0.1 to 10 uM; type: ADME, cell-based
U-937 = assay: Induction of phopspholipidosis in human U937 cells up to 50 uM after 24 hrs by Nile red flow cytometry assay; type: cell-based; conditions: u-937, 24 h
Salmonella typhimurium [15] = assay: Genotoxicity in Salmonella typhimurium TA1537 up to 5000 ug/plate by Ames test in the presence of S9 fraction; type: toxicity, organism-based; conditions: salmonella enterica subsp. enterica serovar typhimurium
Escherichia coli [16] = assay: Genotoxicity in Escherichia coli WP2 expressing uvrA up to 5000 ug/plate by Ames test in absence of S9 fraction; type: toxicity, organism-based
[17] = Volume of distribution at steady state in overnight fasted Beagle dog at 1 mg/kg, iv; type: ADME, organism-based, Canis lupus familiaris; set-up: dose 1 mg/kg, route intravenous; conditions: in vivo, read-out: Vdss
Salmonella typhimurium [18] = assay: Genotoxicity in Salmonella typhimurium TA98 up to 5000 ug/plate by Ames test in the absence of S9 fraction; type: toxicity, organism-based; conditions: salmonella enterica subsp. enterica serovar typhimurium
Heart [19] = assay: Inhibition of ischemia reperfusion injury-induced decrease in left ventricular developed pressure in Langendorff isolated perfused Sprague-Dawley rat heart at 100 nM after 30 mins; type: functional; set-up: scale not given: the % may be the effect or the level left
Outline: (§1)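 In the isolated perfused rat heart ischemia-reperfusion model, compound was present in the perfusate. Recovery of left ventricular developed pressure was expressed as % of baseline pressure, 30 min postreperfusion, against vehicle control. Left ventricular end diastolic pressure was also monitored.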

Escherichia coli [20] = assay: Genotoxicity in Escherichia coli WP2 expressing uvrA up to 5000 ug/plate by Ames test in presence of S9 fraction; type: toxicity, organism-based
Salmonella typhimurium [21] = assay: Genotoxicity in Salmonella typhimurium TA98 up to 5000 ug/plate by Ames test in the presence of S9 fraction; type: toxicity, organism-based; conditions: salmonella enterica subsp. enterica serovar typhimurium
Salmonella typhimurium [22] = assay: Genotoxicity in Salmonella typhimurium TA1535 up to 5000 ug/plate by Ames test in the presence of S9 fraction; type: toxicity, organism-based; conditions: salmonella enterica subsp. enterica serovar typhimurium
Salmonella typhimurium [23] = assay: Genotoxicity in Salmonella typhimurium TA1537 up to 5000 ug/plate by Ames test in the absence of S9 fraction; type: toxicity, organism-based; conditions: salmonella enterica subsp. enterica serovar typhimurium
Salmonella typhimurium [24] = assay: Genotoxicity in Salmonella typhimurium TA100 up to 5000 ug/plate by Ames test in the absence of S9 fraction; type: toxicity, organism-based; conditions: salmonella enterica subsp. enterica serovar typhimurium
Heart [25] = assay: Inhibition of ischemia reperfusion injury-induced decrease in left ventricular developed pressure in Langendorff isolated perfused Sprague-Dawley rat heart at 10 nM after 30 mins; type: functional; set-up: scale not given: the % may be the effect or the level left; outline: as §1
[26] = biological target: T3, Sodium/hydrogen exchanger 3 (Homo sapiens) (UniProt P48764); assay: Inhibition of NHE3 transfected in Chinese hamster PS120 assessed as intracellular pH change up to 16 uM; type: cell-based
T3 sequence (whole entry): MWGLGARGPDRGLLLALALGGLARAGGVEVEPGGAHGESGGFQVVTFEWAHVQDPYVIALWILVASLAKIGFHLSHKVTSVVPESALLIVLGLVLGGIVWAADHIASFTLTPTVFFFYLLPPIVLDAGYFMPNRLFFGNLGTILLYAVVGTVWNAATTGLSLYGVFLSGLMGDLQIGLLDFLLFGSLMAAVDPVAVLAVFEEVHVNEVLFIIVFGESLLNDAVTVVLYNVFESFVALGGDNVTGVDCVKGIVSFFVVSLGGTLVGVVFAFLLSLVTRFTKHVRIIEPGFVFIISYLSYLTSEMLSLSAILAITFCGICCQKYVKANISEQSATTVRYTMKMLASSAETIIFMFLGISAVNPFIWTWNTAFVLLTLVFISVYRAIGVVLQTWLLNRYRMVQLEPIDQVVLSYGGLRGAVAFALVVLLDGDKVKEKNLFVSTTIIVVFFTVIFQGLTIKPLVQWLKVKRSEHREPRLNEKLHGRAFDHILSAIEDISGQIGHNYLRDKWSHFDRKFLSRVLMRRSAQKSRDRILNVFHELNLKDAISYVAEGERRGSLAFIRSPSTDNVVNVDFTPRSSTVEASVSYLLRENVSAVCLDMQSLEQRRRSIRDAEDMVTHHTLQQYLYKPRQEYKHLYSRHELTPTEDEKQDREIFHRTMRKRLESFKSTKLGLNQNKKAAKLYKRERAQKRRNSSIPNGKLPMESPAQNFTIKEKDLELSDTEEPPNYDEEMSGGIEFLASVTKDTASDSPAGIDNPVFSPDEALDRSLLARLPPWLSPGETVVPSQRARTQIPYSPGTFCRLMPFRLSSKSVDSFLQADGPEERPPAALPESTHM

HeLa = assay: Cytotoxicity against human HeLa cells up to 100 uM after 24 hrs; type: cell-based
Salmonella typhimurium [27] = assay: Genotoxicity in Salmonella typhimurium TA100 up to 5000 ug/plate by Ames test in the presence of S9 fraction; type: toxicity, organism-based; conditions: salmonella enterica subsp. enterica serovar typhimurium

Cytochrome P450 2D6, sequence (P10635 whole entry): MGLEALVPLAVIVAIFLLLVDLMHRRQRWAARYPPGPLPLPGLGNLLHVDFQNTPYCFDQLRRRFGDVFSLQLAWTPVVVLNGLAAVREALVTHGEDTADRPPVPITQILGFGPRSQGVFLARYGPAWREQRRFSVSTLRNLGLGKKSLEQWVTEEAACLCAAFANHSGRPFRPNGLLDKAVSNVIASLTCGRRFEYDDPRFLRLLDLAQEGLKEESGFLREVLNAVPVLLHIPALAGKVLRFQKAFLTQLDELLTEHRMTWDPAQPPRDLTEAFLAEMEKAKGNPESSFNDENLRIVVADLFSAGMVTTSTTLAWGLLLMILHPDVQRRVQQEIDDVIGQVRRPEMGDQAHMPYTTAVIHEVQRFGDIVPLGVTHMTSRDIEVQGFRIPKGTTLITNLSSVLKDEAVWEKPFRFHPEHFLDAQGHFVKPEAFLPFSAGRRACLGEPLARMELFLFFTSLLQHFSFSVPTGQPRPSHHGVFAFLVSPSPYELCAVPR

Structure (SMILES)	IC50 (Cytochrome P450 2D6) [µM]	MRT [1] [h]	IC50 (Cytochrome P450 2C19) [µM]	hepatic extraction ratio at 1 h, 1 µM [2]	IC50 (Cytochrome P450 3A4 [3]) [µM]	Papp [4] [×10⁻⁶ cm/s]	IC50 (Cytochrome P450 2C9) [µM]	CL (Rattus norvegicus) [%]	hepatic extraction ratio at 1 h, 1 µM [6]	Vd [7] [L/kg]	CL (Canis familiaris) [%]	bioavailability [8] [%]	IC50 [9] [µM]	bioavailability [10] [%]	MRT [11] [h]	inhibition [12]	IC50 [5] [µM]	also measured
N#Cc1ccc(C(=O)N2CCC(c3ccc(C(=O)NC(=N)N)cc3C(F)(F)F)CC2)cc1	> 30	8.5	15	0.2	11	≥ 2	13	19	< 0.11	6.5	–	–	–	–	–	–	4	–
N#Cc1cccc(C(=O)N2CCC(c3ccc(C(=O)NC(=N)N)cc3C(F)(F)F)CC2)c1	> 30	3.3	7	< 0.056	22	≥ 2	19	16	< 0.11	4.9	18	36	0.035	72	17	–	> 30	–
N=C(N)NC(=O)c1ccc(N2CCC(NC(=O)c3ccc[nH]3)CC2)c(C(F)(F)F)c1	–	–	–	–	–	–	–	–	–	–	–	–	0.041	–	–	Active	–	–

Further lines, with some results ahead:

IC50 (Cytochrome P450 2D6) [µM]	MRT [1] [h]	IC50 (Cytochrome P450 2C19) [µM]	hepatic extraction ratio at 1 h, 1 µM [2]	IC50 (Cytochrome P450 3A4 [3]) [µM]	Papp [4] [×10⁻⁶ cm/s]	IC50 (Cytochrome P450 2C9) [µM]	CL (Rattus norvegicus) [%]	hepatic extraction ratio at 1 h, 1 µM [6]	Vd [7] [L/kg]	CL (Canis familiaris) [%]	bioavailability [8] [%]	IC50 [9] [µM]	bioavailability [10] [%]	MRT [11] [h]	inhibition [12]	Structure (SMILES)	IC50 [5] [µM]	also measured
–	–	–	–	–	–	–	–	–	–	–	–	0.036	–	–	Active	N=C(N)NC(=O)c1ccc(N2CCC(NC(=O)c3ccc[nH]3)C2)c(C(F)(F)F)c1 (racemic)	–	–
> 30	3.2	> 30	0.11	> 30	≥ 2	> 30	5.7	< 0.11	0.76	13	33	0.006	73	6.2	–	CC(=O)N1CCC(c2ccc(C(=O)NC(=N)N)cc2C(F)(F)F)CC1 [BI 9627]	> 30	Activity (Salmonella typhimurium [13]): Non-toxic; Activity (Cytochrome P450 3A4 [14]): Not Active; Activity (U-937): Non-toxic; Activity (Salmonella typhimurium [15]): Non-toxic; Activity (Escherichia coli [16]): Non-toxic; Vd [17]: 1.4 L/kg; Activity (Salmonella typhimurium [18]): Non-toxic; Activity (Heart [19]): 100%; Activity (Escherichia coli [20]): Non-toxic; Activity (Salmonella typhimurium [21]): Non-toxic; Activity (Salmonella typhimurium [22]): Non-toxic; Activity (Salmonella typhimurium [23]): Non-toxic; Activity (Salmonella typhimurium [24]): Non-toxic; Activity (Heart [25]): 36%; inhibition [26]: inactive; Activity (HeLa): Non-toxic; Activity (Salmonella typhimurium [27]): Non-toxic

Reference: ChEMBL document CHEMBL2169836 (J Med Chem, 2012)
